From PubChem BioAssay
The list is not random: actives were taken first. Their share in the collection is about 1.1%.
Calb biofilm kill: mixtures killing C. albicans biofilm | inhibition, % at 7.6 µM | 0.02% of 120,000 active | C. albicans biofilm persisters + clotrimazole, fluorescence viability; primary screen in compound mixtures of four per well;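 note: compounds exposed to preformed 24 h biofilms for 48 h; 0% = untreated biofilm control and 100% = clotrimazole plus chlorhexidine kill blank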
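Test system: C. albicans biofilms. Buffer or medium: RPMI/MOPS medium, pH 7.0. Timing: 48 h compound exposure at 37 °C. Technique: Alamar Blue fluorescence. Evaluation: percent inhibition of biofilm viability.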
Thrombin inh: blocks human thrombin protease activity; P00734; inhibition, % at 5 µM; alpha-thrombin, Boc-VPR-AMC fluorogenic substrate cleavage; 0.26% of 220,000 active;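 active = inhibition at or above 40%; inactive = inhibition below 40%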;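 note: 0% = enzyme with no compound and 100% = wells without enzyme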
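Test system: human alpha-thrombin protein / Dosing: one concentration per compound, 5 µM, with 0.2% DMSO / Medium: pH 7.5 Tris-saline with Tween 20 / Benchmarks: no-compound enzyme wells and no-enzyme blanks / Read-out basis: percent inhibition of thrombin substrate cleavage / Timing: reaction at room temperature / Measured by: fluorescence, ex 355 nm, em 460 nm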
FXIIa inh: factor XIIa (human) inhibition. P00748. purified FXIIa, Boc-QGR-AMC fluorogenic substrate, 2 h. inhibition, % at 5 µM. 0.3% of 220,000 active. AID 800; in the data active = inhibition above about 40%;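 note: 0% = enzyme with no compound and 100% = blank without enzyme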
KLK5 inh: inhibitors of human kallikrein 5. Q9Y337. recombinant hK5, fluorogenic AMC substrate cleavage. inhibition, % at 5 µM. 0.59% of 210,000 active;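 active = inhibition of 40% or more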;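 note: 0% = enzyme controls without compound and 100% = no-enzyme blanks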
Target sequence (Q9Y337 67-293 limits assumed): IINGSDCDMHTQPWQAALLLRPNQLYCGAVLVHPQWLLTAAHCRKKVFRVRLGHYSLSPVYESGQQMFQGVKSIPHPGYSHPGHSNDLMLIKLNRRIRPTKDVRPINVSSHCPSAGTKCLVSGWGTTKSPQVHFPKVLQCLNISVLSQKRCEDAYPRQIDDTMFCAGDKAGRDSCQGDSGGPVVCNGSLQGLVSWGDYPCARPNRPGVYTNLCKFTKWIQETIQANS
FXIa inh 1536: inhibitors of human coagulation factor XIa | inhibition, % at 5 µM | purified FXIa, Boc-Glu-Ala-Arg-AMC fluorogenic substrate | P03951 | AID 798 | 0.14% of 220,000 active;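 active = inhibition of at least 40%; inactive = inhibition below 40%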;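 note: fluorescence of freed AMC excited at 355 nm; 0% = enzyme without compound and 100% = no enzyme blank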
Furin inh: human furin inhibition; purified furin, fluorogenic substrate cleavage; inhibition, % at 20 µM or 30 µM; 0.061% of 220,000 active; in the data active = inhibition above about 25%
Numbers without * were called inactive; · = not tested or not shown.

SMILES | Calb biofilm kill | Thrombin inh | FXIIa inh | KLK5 inh | FXIa inh 1536 | Furin inh
Cc1ccc(C(OC(=O)c2ccco2)C(=O)NC2CCCCC2)cc1 (centres undefined) | · | -0.4 | 12.7 | -13.7 | 2.9 | 2.6
O=C(Cn1c(-c2ccccn2)nc2ccccc21)N/N=C/c1cccnc1 | 14.5 | 13.3 | 30.5 | 113.0* | 47.7* | 0.6
Cn1c(SCC(N)=O)nnc1-c1ccccc1 | · | -6.7 | -3.9 | -14.6 | -22.1 | -22.9
O=S(=O)([N-]c1nc2ccccc2nc1-n1cc[n+](Cc2ccccc2)c1)c1ccc(Cl)cc1 | 56.6 | 16.1 | 58.0* | 27.6 | 59.7* | -3.0
CS(=O)(=O)c1ccc(Cl)c(NC(=O)COC(=O)CNC(=O)c2ccccc2)c1 | 10.5 | 15.4 | 29.7 | 27.5 | 41.5* | 2.8
O=C(Oc1ccc(=O)n(-c2ccccc2)n1)c1ccc(Cl)cc1 | · | 4.9 | 20.9 | -13.0 | 51.3* | -7.1
Cn1c(N)c(C(=O)COC(=O)CSc2ccccc2)c(=O)n(C)c1=O | 16.4 | -4.5 | 11.6 | -11.2 | 6.1 | -16.7
Cc1ccc(C(=O)C(=O)c2ccc(C)c(N)c2)cc1N | 8.1 | 14.2 | 40.2* | 25.8 | 53.0* | 1.2
O=C(NCCC1=CCCCC1)c1cc(-c2ccncc2)nc2ccccc12 | -2.7 | -4.9 | 16.4 | 1.8 | -0.5 | -21.5
CCN1C(=O)c2n[nH]c(C(=O)OC)c2C1=O | · | 14.0 | 43.7* | 90.1* | 16.9 | -22.2
COc1ccc(C(=O)Nc2cccc(S(C)(=O)=O)c2)cc1OC | 18.8 | 11.2 | 22.1 | 42.7* | 28.4 | -7.4
CC(C)(C)C(=O)Nc1ccc(C(=O)N/N=C/c2ccccc2OC(=O)c2ccccc2)cc1 | · | -3.4 | -1.5 | 11.1 | 59.9* | -22.1
CCCC(=O)NNC(=O)c1ccoc1C | 9.4 | 17.8 | 40.1* | 26.3 | 9.1 | -7.7
COc1ccc(NC(=O)C2CCCCN2S(=O)(=O)c2ccc(F)cc2)c(OC)c1 (centres undefined) | · | 10.6 | 22.7 | 40.8* | 1.0 | -8.8
C=CCn1c(SCC(=O)Nc2cccc(C(=O)OC)c2)nnc1C(C)NC(=O)c1cccs1 (centres undefined) | · | 18.7 | 34.8 | 49.5* | 16.4 | -14.4
O=C1N=C(N2CCCC2C(=O)O)S/C1=C\c1ccco1 (centres undefined) | 10.6 | 0.5 | 13.8 | 22.6 | 11.5 | 1.8
COc1ccccc1C(=O)NNC(=O)c1ccc(F)cc1 | 6.5 | 17.6 | 8.6 | 60.7* | 2.9 | -10.6
Cc1cc(=O)[nH]n(CCO)c1=O | 22.0 | -0.9 | 8.2 | -1.3 | 1.9 | -16.7
C/C(=N\NC(=O)c1cccc(Cl)c1)C1C(=O)c2ccccc2C1=O | 16.7 | -2.2 | 9.4 | -8.7 | 5.7 | -22.0
Cn1c(N)c(C(=O)COC(=O)C2CC(=O)N(Cc3ccccc3)C2)c(=O)n(C)c1=O (centres undefined) | 2.5 | -2.0 | 1.9 | -3.4 | -0.8 | -30.1
O=C(c1cc2ccccc2[nH]1)N1CCOCC1 | 5.2 | 48.1* | 18.0 | 28.6 | 8.8 | 1.3
O=C(Nc1ccccc1Cl)C1CC(=O)N(c2ccccc2)C1 (centres undefined) | 4.4 | 4.9 | 40.6* | 25.4 | 15.8 | -11.9
Cn1cc(NC(=O)Nc2ccc(C(F)(F)F)cc2)c(C(F)(F)F)n1 | 7.5 | -3.9 | 5.1 | -8.2 | 4.3 | -12.0
CCOc1ncccc1C(=O)OCc1c(F)cccc1Cl | -11.9 | -8.6 | · | -1.9 | -0.6 | -10.2
NS(=O)(=O)c1ccc(Cl)cc1[N+](=O)[O-] | 10.2 | 22.2 | 46.1* | 16.7 | 41.0* | -3.1
SMILES | Calb biofilm kill | Thrombin inh | FXIIa inh | KLK5 inh | FXIa inh 1536 | Furin inh
CCNc1ccc(C(=O)OC(C(=O)NC(N)=O)C(C)C)cc1[N+](=O)[O-] (centres undefined) | 10.9 | 8.2 | 36.2 | 54.0* | 32.5 | -9.6
O=C1C=C(NCc2ccc(Cl)c(Cl)c2)CC1 | · | -3.4 | 6.0 | -4.3 | -4.4 | -13.8
Cc1ccsc1CNC(=O)c1c(-c2ccccc2)noc1C | 17.3 | -8.2 | 1.0 | 41.7* | -16.8 | -8.0
CN1CCc2nc(NC(=O)COc3ccc(C#N)cc3)sc2C1 | 17.6 | -0.3 | 8.5 | -8.9 | 3.3 | -12.5
Cc1cccc(-n2c(CCCN3C(=O)c4ccccc4C3=O)nc3ccccc3c2=O)n1 | · | 30.4 | -8.5 | 151.8* | 0.4 | -21.1
Cc1ccc(C(=O)CSc2nc(C)cc(C)c2C(N)=O)cc1 | · | 103.8* | 22.1 | 48.5* | 14.3 | -20.6
